Reference: ChEMBL document CHEMBL1124186, “Synthesis and evaluation of tylosin-related macrolides modified at the aldehyde function: a new series of orally effective antibiotics” (1988)
Converted amounts (≈) assume the structure as drawn.

Assays:
[1] = test system: Mus musculus; assay: Peripheral plasma levels in mice after oral administration of 100 mg/kg dose for 0.25 hr; format: functional, organism-based; parameters: dose 100 mg/kg
Outline: (§1)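 Mice were given the compound orally and sampled for peripheral plasma at each time point. Plasma was assayed microbiologically against Micrococcus luteus seeded in Antibiotic Medium 1. Inhibition zone sizes were read, and concentrations were calculated from each compound's own standard curve. Each value is the mean of five mice per time point.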

[2] = test system: Bacteroides fragilis; assay: In vitro antimicrobial activity against anaerobic bacteria bacteroides fragilis 1877; format: functional
[3] = test system: Rattus norvegicus; assay: Peripheral plasma levels in rats after oral administration of 100 mg/kg dose for 1 hr; format: functional, organism-based; parameters: dose 100 mg/kg
Outline: (§2)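 Rats received 100 mg/kg orally and were sampled for peripheral plasma. Concentrations were measured by Micrococcus luteus agar-diffusion microbiological assay in Antibiotic Medium 1, with zone sizes converted using the standard curve for the appropriate compound. Each value is the average of three rats per time point.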

[4] = test system: Rattus norvegicus; assay: Peripheral plasma levels in rats after oral administration of 100 mg/kg dose for 2 hr; format: functional, organism-based; parameters: dose 100 mg/kg; outline: as §2
[5] = test system: Cutibacterium acnes; assay: In vitro antimicrobial activity against anaerobic bacteria propionibacterium acnes 79; format: functional
[6] = test system: Rattus norvegicus; assay: Peripheral plasma levels in rats after oral administration of 100 mg/kg dose for 4 hr; format: functional, organism-based; parameters: dose 100 mg/kg; outline: as §2
[7] = test system: Peptoniphilus asaccharolyticus; assay: In vitro antimicrobial activity against anaerobic bacteria peptococcus asaccharolyticus 1302; format: functional
[8] = test system: Peptostreptococcus anaerobius; assay: In vitro antimicrobial activity against anaerobic bacteria eubacterium peptostreptococcus anaerobius 1428,; format: functional
[9] = test system: Staphylococcus aureus; assay: In vitro antimicrobial activity against aerobic bacteria Staphylococcus aureus V135; format: functional
[10] = test system: Phocaeicola vulgatus; assay: In vitro antimicrobial activity against anaerobic bacteria bacteroides vulgatus 1211; format: functional
[11] = test system: Prevotella melaninogenica; assay: In vitro antimicrobial activity against anaerobic bacteria bacteroides melaninogenicus 2736; format: functional
[12] = test system: Streptococcus; assay: In vitro antimicrobial activity against aerobic bacteria Streptococcus D 9960; format: functional
[13] = test system: Streptococcus; assay: In vitro antimicrobial activity against aerobic bacteria Streptococcus B 5; format: functional
[14] = test system: Prevotella melaninogenica; assay: In vitro antimicrobial activity against anaerobic bacteria bacteroides melaninogenicus 1856,; format: functional
[15] = test system: Haemophilus influenzae; assay: In vitro antimicrobial activity against aerobic bacteria Haemophilus influenzae 76; format: functional
[16] = test system: Streptococcus; assay: In vitro antimicrobial activity against aerobic bacteria Streptococcus G Kruder; format: functional
[17] = test system: Haemophilus influenzae; assay: In vitro antimicrobial activity against aerobic bacteria Haemophilus influenzae 465; format: functional
[18] = test system: Streptococcus; assay: In vitro antimicrobial activity against aerobic bacteria Streptococcus D 2041; format: functional
[19] = In vitro antimicrobial activity against anaerobic bacteria peptostreptococcus intermedius 1264; format: functional
[20] = test system: Rattus norvegicus; assay: Peripheral plasma levels in rats after oral administration of 100 mg/kg dose for 0.25 hr; format: functional, organism-based; parameters: dose 100 mg/kg; outline: as §2
[21] = test system: Mus musculus; assay: Peripheral plasma levels in mice after oral administration of 100 mg/kg dose for 1 hr; format: functional, organism-based; parameters: dose 100 mg/kg; outline: as §1
[22] = test system: Rattus norvegicus; assay: Peripheral plasma levels in rats after oral administration of 100 mg/kg dose for 0.5 hr; format: functional, organism-based; parameters: dose 100 mg/kg; outline: as §2
[23] = test system: Haemophilus parainfluenzae; assay: In vitro antimicrobial activity against aerobic bacteria Haemophilus parainfluenzae 9796; format: functional
[24] = test system: Fusobacterium; assay: In vitro antimicrobial activity against anaerobic bacteria fusobacterium symbiosum 1470; format: functional
[25] = test system: Streptococcus sanguinis; assay: In vitro antimicrobial activity against aerobic bacteria Streptococcus sanguis MX132; format: functional
[26] = test system: Fusobacterium necrophorum; assay: In vitro antimicrobial activity against anaerobic bacteria usobacterium necrophorum 6054A; format: functional
[27] = test system: Clostridium septicum; assay: In vitro antimicrobial activity against anaerobic bacteria clostridium septicum 1128; format: functional
[28] = test system: Staphylococcus epidermidis; assay: In vitro antimicrobial activity against aerobic bacteria Streptococcus epi 222; format: functional
[29] = test system: Streptococcus; assay: In vitro antimicrobial activity against aerobic bacteria Streptococcus B 8; format: functional
[30] = test system: Clostridium perfringens; assay: In vitro antimicrobial activity against anaerobic bacteria clostridium perfringens 81,; format: functional
[31] = test system: Mus musculus; assay: Peripheral plasma levels in mice after oral administration of 100 mg/kg dose for 0.5 hr; format: functional, organism-based; parameters: dose 100 mg/kg; outline: as §1
[32] = test system: Collinsella aerofaciens; assay: In vitro antimicrobial activity against anaerobic bacteria eubacterium aerofaciens 1235; format: functional
[33] = test system: Clostridioides difficile; assay: In vitro antimicrobial activity against anaerobic bacteria Clostridium difficile 2994; format: functional
[34] = test system: Haemophilus influenzae; assay: In vitro antimicrobial activity against aerobic bacteria Haemophilus influenzae MX366,; format: functional
[35] = test system: Streptococcus; assay: In vitro antimicrobial activity against aerobic bacteria Streptococcus D 8043; format: functional
[36] = test system: Mus musculus; assay: Peripheral plasma levels in mice after oral administration of 100 mg/kg dose for 2 hr; format: functional, organism-based; parameters: dose 100 mg/kg; outline: as §1
[37] = test system: Bacteroides thetaiotaomicron; assay: In vitro antimicrobial activity against anaerobic bacteria bacteroides thetaiotaomicron 1438; format: functional
[38] = test system: Staphylococcus aureus; assay: In vitro antimicrobial activity against aerobic bacteria Staphylococcus aureus 513E; format: functional
[39] = test system: Streptococcus; assay: In vitro antimicrobial activity against aerobic bacteria Streptococcus C 24; format: functional
[40] = test system: Staphylococcus aureus; assay: In vitro antimicrobial activity against aerobic bacteria Staphylococcus aureus V140,; format: functional
[41] = test system: Bacteroides fragilis; assay: In vitro antimicrobial activity against anaerobic bacteria bacteroides fragilis 1936B,; format: functional
[42] = test system: Bacteroides fragilis; assay: In vitro antimicrobial activity against anaerobic bacteria bacteroides fragilis 111; format: functional
[43] = test system: Eikenella corrodens; assay: In vitro antimicrobial activity against anaerobic bacteria bacteroides corrodens 1874; format: functional
[44] = test system: Streptococcus pneumoniae; assay: In vitro antimicrobial activity against aerobic bacteria Streptococcus pneumoniae B1-438; format: functional, streptococcus pneum
[45] = test system: Streptococcus; assay: In vitro antimicrobial activity against aerobic bacteria Streptococcus B 14; format: functional
[46] = test system: Staphylococcus aureus; assay: In vitro antimicrobial activity against Staphylococcus aureus X1; format: functional
[47] = test system: Staphylococcus epidermidis; assay: In vitro antimicrobial activity against Staphylococcus epidermidis EPI1; format: functional
[48] = test system: Streptococcus pneumoniae; assay: In vitro antimicrobial activity against Streptococcus pneumoniae; format: functional
[49] = test system: Enterococcus faecium; assay: In vitro antimicrobial activity against Streptococcus faecium X66; format: functional, streptococcus fae-cium
[50] = test system: Streptococcus pyogenes; assay: In vitro antimicrobial activity against Streptococcus pyogenes C203; format: functional
[51] = test system: Streptococcus pyogenes; assay: In vivo effective dose against experimental infections in rodent caused by Streptococcus pyogenes C203 when administered sc; format: functional
[52] = test system: Anaerococcus prevotii; assay: In vitro antimicrobial activity against anaerobic bacteria peptococcus prevoti 1281; format: functional
[53] = test system: Chlamydia trachomatis; assay: In vitro antimicrobial activity against chlamydia trachomatis.; format: functional
[54] = test system: Streptococcus pyogenes; assay: In vivo effective dose against experimental infections in rodent caused by Streptococcus pyogenes C203 when administered orally; format: functional; conditions: po
[55] = test system: Haemophilus influenzae; assay: In vitro antimicrobial activity against Haemophilus influenzae.; format: functional

Compound: CC[C@H]1OC(=O)[C@H](C)[C@@H](O[C@H]2C[C@@](C)(OC)[C@@H](O)[C@H](C)O2)[C@H](C)[C@@H](O[C@@H]2O[C@H](C)C[C@H](N(C)C)[C@H]2O)[C@](C)(O)C[C@@H](C)C(=O)[C@H](C)[C@@H](O)[C@]1(C)O [ERYTHROMYCIN]
- Concentration [1]: 2.5 µg ml-1 ml-1
- MIC [2]: 4 µg/mL (≈ 5.45 µM)
- Concentration [3]: 0.1 µg ml-1 ml-1
- Concentration [4]: 0.2 µg ml-1 ml-1
- MIC [5]: < 0.5 µg/mL
- Concentration [6]: 0.4 µg ml-1 ml-1
- MIC [7]: 8 µg/mL (≈ 10.9 µM)
- MIC [8]: 1 µg/mL (≈ 1.36 µM)
- MIC [9]: 0.25 µg/mL (≈ 0.341 µM)
- MIC [10]: < 0.5 µg/mL
- MIC [11]: 1 µg/mL (≈ 1.36 µM)
- MIC [12]: 2 µg/mL (≈ 2.73 µM)
- MIC [13]: 0.06 µg/mL (≈ 0.0818 µM)
- MIC [14]: 2 µg/mL (≈ 2.73 µM)
- MIC [15]: 2 µg/mL (≈ 2.73 µM)
- MIC [16]: 0.1 µg/mL (≈ 0.136 µM)
- MIC [17]: 4 µg/mL (≈ 5.45 µM)
- MIC [18]: 1 µg/mL (≈ 1.36 µM)
- MIC [19]: < 0.5 µg/mL
- Concentration [20]: 0.1 µg ml-1 ml-1
- Concentration [21]: 2.7 µg ml-1 ml-1
- Concentration [22]: 0.1 µg ml-1 ml-1
- MIC [23]: 4 µg/mL (≈ 5.45 µM)
- MIC [24]: 2 µg/mL (≈ 2.73 µM)
- MIC [25]: 0.03 µg/mL (≈ 0.0409 µM)
- MIC [26]: 2 µg/mL (≈ 2.73 µM)
- MIC [27]: < 0.5 µg/mL
- MIC [28]: 0.06 µg/mL (≈ 0.0818 µM)
- MIC [29]: 0.06 µg/mL (≈ 0.0818 µM)
- MIC [30]: < 0.5 µg/mL
- Concentration [31]: 5.6 µg ml-1 ml-1
- MIC [32]: < 0.5 µg/mL
- MIC [33]: < 0.5 µg/mL
- MIC [34]: 4 µg/mL (≈ 5.45 µM)
- MIC [35]: 0.06 µg/mL (≈ 0.0818 µM)
- Concentration [36]: 0.7 µg ml-1 ml-1
- MIC [37]: 1 µg/mL (≈ 1.36 µM)
- MIC [38]: 0.25 µg/mL (≈ 0.341 µM)
- MIC [39]: 0.12 µg/mL (≈ 0.164 µM)
- MIC [40]: 0.25 µg/mL (≈ 0.341 µM)
- MIC [41]: 2 µg/mL (≈ 2.73 µM)
- MIC [42]: 1 µg/mL (≈ 1.36 µM)
- MIC [43]: 1 µg/mL (≈ 1.36 µM)
- MIC [44]: 6 µg/mL (≈ 8.18 µM)
- MIC [45]: 0.12 µg/mL (≈ 0.164 µM)

Compound: CC[C@H]1OC(=O)C[C@@H](O)[C@H](C)[C@@H](O[C@@H]2O[C@H](C)[C@@H](O)[C@H](N(C)C)[C@H]2O)[C@@H](CCSc2ccccc2)C[C@@H](C)C(=O)/C=C/C(C)=C/[C@@H]1CO[C@@H]1O[C@H](C)[C@@H](O)[C@@H](OC)[C@H]1OC
- Concentration [3]: 2.5 µg/mL
- Concentration [4]: 2.9 µg/mL
- Concentration [6]: 4.2 µg/mL
- MIC [46]: 0.25 µg/mL (≈ 0.289 µM)
- MIC [47]: 0.25 µg/mL (≈ 0.289 µM)
- Concentration [20]: 0.5 µg/mL
- Concentration [22]: 1.3 µg/mL
- MIC [48]: 2 µg/mL (≈ 2.31 µM)
- MIC [49]: 8 µg/mL (≈ 9.24 µM)
- MIC [50]: 0.25 µg/mL (≈ 0.289 µM)
- ED50 [51]: 10 mg/kg

Compound: CC[C@H]1C[C@@H](C)C(=O)/C=C/C(C)=C/[C@H](CO)[C@@H](CC)OC(=O)C[C@@H](O)[C@H](C)[C@H]1O[C@@H]1O[C@H](C)[C@@H](O)[C@H](N(C)C)[C@H]1O
- MIC [2]: > 8 µg/mL
- MIC [5]: 2 µg/mL (≈ 3.43 µM)
- MIC [52]: > 8 µg/mL
- MIC [46]: 4 µg/mL (≈ 6.85 µM)
- MIC [7]: > 8 µg/mL
- MIC [8]: > 8 µg/mL
- MIC [10]: > 8 µg/mL
- MIC [11]: > 8 µg/mL
- MIC [53]: 0.5 µg/mL (≈ 0.857 µM)
- ED50 [54]: 75 mg/kg
- MIC [14]: > 8 µg/mL
- MIC [47]: 8 µg/mL (≈ 13.7 µM)
- MIC [19]: > 8 µg/mL
- MIC [24]: > 8 µg/mL
- MIC [26]: 8 µg/mL (≈ 13.7 µM)
- MIC [27]: 2 µg/mL (≈ 3.43 µM)
- MIC [30]: 2 µg/mL (≈ 3.43 µM)
- MIC [32]: 2 µg/mL (≈ 3.43 µM)
- MIC [33]: 2 µg/mL (≈ 3.43 µM)
- MIC [48]: 8 µg/mL (≈ 13.7 µM)
- MIC [49]: 16 µg/mL (≈ 27.4 µM)
- MIC [37]: > 8 µg/mL
- MIC [50]: 8 µg/mL (≈ 13.7 µM)
- MIC [41]: > 8 µg/mL
- MIC [42]: > 8 µg/mL
- MIC [43]: > 8 µg/mL
- MIC [55]: 32 µg/mL (≈ 54.8 µM)
- ED50 [51]: > 30 mg/kg
